Data as given in ChEMBL document CHEMBL3098060, “Antitumor potential of conjugable valinomycins bearing hydroxyl sites: in vitro studies” (ACS Med Chem Lett, 2013).
pIC50: −log10 of the molar value. Calls of active or inactive are those of the source. The calls are words filed in the database; no cut-off is given here.

Assays:
A2780 [1] = assay: Selectivity ratio of IC50 for human A2780 cells to IC50 for human HepG2 cells; type: functional
Procedure, shortened: (§1)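 Ratio of two 72 h IC50 values, each from the same MTT viability assay. A2780, MCF-7, HepG2 and rat C6 glioma cells were treated at 0.0001–10 μM. Percent viability was calculated and IC50 taken as the concentration giving 50% survival inhibition. Means are from three independent experiments run in duplicate.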

MCF7 [2] = assay: Cytotoxicity against human MCF7 cells assessed as cell survival at 0.0001 to 10 uM by MTT assay; type: functional, cell-based; details: TDE = time-dependent effect
Procedure, shortened: (§2)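 Cells seeded at 10,000 per well and treated with 0.0001–10 μM. Incubated at 37 °C in CO2 for 24, 48 or 72 h. Viable cells measured by MTT conversion. Time course shown at a fixed 0.01 μM.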

MCF7 [3] = assay: Cytotoxicity against human MCF7 cells after 72 hrs by MTT assay; type: functional, cell-based; details: MCF7, 72 h
Procedure, shortened: (§3)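 Cells exposed to 0.0001–10 μM for 72 h. Viability by MTT conversion, expressed as % of cells viable. IC50 taken as the concentration giving 50% inhibition of survival, from concentration–viability profiles. Three independent experiments, each in duplicate, averaged.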

HepG2 [4] = assay: Cytotoxicity against human HepG2 cells assessed as cell survival after 24 to 72 hrs by MTT assay; type: functional, cell-based; procedure, shortened: as §2
HepG2 [5] = assay: Cytotoxicity against human HepG2 cells assessed as cell survival at 0.0001 to 10 uM by MTT assay; type: functional, cell-based; details: TDE = time-dependent effect; procedure, shortened: as §2
A2780 [6] = assay: Selectivity ratio of IC50 for human A2780 cells to IC50 for rat C6 cells; type: functional; procedure, shortened: as §1
MCF7 [7] = assay: Induction of mitochondrial membrane depolarization in human MCF7 cells after 72 hrs by JC-1 staining-based FACS flow cytometric analysis (reference value: 1%); type: functional
C6 [8] = assay: Cytotoxicity against rat C6 cells assessed as cell survival after 24 to 72 hrs by MTT assay; type: functional, cell-based; procedure, shortened: as §2
A2780 [9] = assay: Cytotoxicity against human A2780 cells assessed as cell survival after 24 to 72 hrs by MTT assay; type: functional, cell-based; procedure, shortened: as §2
C6 [10] = assay: Induction of apoptosis in rat C6 cells assessed as fragmentation of mitochondrial network at 50 nM after 72 hrs by MitoTracker Red CMXRos staining-based fluorescence microscopy; type: functional, cell-based
Procedure, shortened: (§4)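 C6 glioma cells seeded at 100,000 per well and treated 72 h at 37 °C, 5% CO2, with 50 nM or 1 μM depending on compound. Mitochondria stained with 25 nM MitoTracker Red CMXRos and network morphology imaged against untreated controls. Over 10 cells examined per experiment, 3 independent experiments.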

C6 [11] = assay: Cytotoxicity against rat C6 cells after 72 hrs by MTT assay; type: functional, cell-based; details: C6, 72 h; procedure, shortened: as §3
MCF7 [12] = assay: Cell cycle arrest in human MCF7 cells assessed as accumulation at G2/M phase at 5 uM after 24 hrs by propidium iodide staining-based FACS flow cytometric analysis (reference value: 25.92%); type: functional
MCF7 [13] = assay: Cell cycle arrest in human MCF7 cells assessed as accumulation at G0/G1 phase at 5 uM after 24 hrs by propidium iodide staining-based FACS flow cytometric analysis (reference value: 64.34%); type: functional
A2780 [14] = assay: Cytotoxicity against human A2780 cells after 72 hrs by MTT assay; type: functional, cell-based; details: A2780, 72 h; procedure, shortened: as §3
MCF7 [15] = assay: Cytotoxicity against human MCF7 cells assessed as cell survival after 24 to 72 hrs by MTT assay; type: functional, cell-based; procedure, shortened: as §2
HepG2 [16] = assay: Selectivity ratio of IC50 for human MCF7 cells to IC50 for human HepG2 cells; type: functional; procedure, shortened: as §1
A2780 [17] = assay: Cytotoxicity against human A2780 cells assessed as cell survival at 0.0001 to 10 uM by MTT assay; type: functional, cell-based; details: TDE = time-dependent effect; procedure, shortened: as §2
MCF7 [18] = assay: Cell cycle arrest in human MCF7 cells assessed as accumulation at S phase at 5 uM after 24 hrs by propidium iodide staining-based FACS flow cytometric analysis (reference value: 9.74%); type: functional
C6 [19] = assay: Cytotoxicity against rat C6 cells assessed as cell survival at 0.0001 to 10 uM by MTT assay; type: functional, cell-based; details: TDE = time-dependent effect; procedure, shortened: as §2
HepG2 [20] = assay: Cytotoxicity against human HepG2 cells after 72 hrs by MTT assay; type: functional, cell-based; details: HepG2, 72 h; procedure, shortened: as §3
C6 [21] = assay: Selectivity ratio of IC50 for human MCF7 cells to IC50 for rat C6 cells; type: functional; procedure, shortened: as §1
C6 [22] = assay: Induction of apoptosis in rat C6 cells assessed as fragmentation of mitochondrial network at 1 uM after 72 hrs by MitoTracker Red CMXRos staining-based fluorescence microscopy; type: functional, cell-based; procedure, shortened: as §4
MCF7 [23] = assay: Cell cycle arrest in human MCF7 cells assessed as accumulation at S phase at 0.05 uM after 24 hrs by propidium iodide staining-based FACS flow cytometric analysis (reference value: 9.74%); type: functional
MCF7 [24] = assay: Cell cycle arrest in human MCF7 cells assessed as accumulation at G2/M phase at 0.05 uM after 24 hrs by propidium iodide staining-based FACS flow cytometric analysis (reference value: 25.92%); type: functional
MCF7 [25] = assay: Cell cycle arrest in human MCF7 cells assessed as accumulation at G0/G1 phase at 0.05 uM after 24 hrs by propidium iodide staining-based FACS flow cytometric analysis (reference value: 64.34%); type: functional

Structure (SMILES)	Activity (MCF7 [2])	pIC50 (MCF7 [3])	Activity (HepG2 [4])	Activity (HepG2 [5])	Activity (MCF7 [7])	Activity (C6 [8])	Activity (A2780 [9])	Activity (C6 [10])	pIC50 (C6 [11])	Activity (MCF7 [12])	Activity (MCF7 [13])	pIC50 (A2780 [14])	Activity (MCF7 [15])	Activity (A2780 [17])	Activity (MCF7 [18])	Activity (C6 [19])	pIC50 (HepG2 [20])	further results
CC(C)[C@@H]1NC(=O)[C@H](C)OC(=O)[C@@H](C(C)C)NC(=O)[C@@H](C(C)C)OC(=O)[C@H](C(C)C)NC(=O)[C@H](C)OC(=O)[C@@H](C(C)C)NC(=O)[C@@H](C(C)C)OC(=O)[C@H](C(C)C)NC(=O)[C@H](C)OC(=O)[C@@H](C(C)C)NC(=O)[C@@H](C(C)C)OC1=O [VALINOMYCIN]	tde	5.75	Dose-dependent effect	tde	16%	Dose-dependent effect	Dose-dependent effect	Active	9.40	18.15%	56.07%	5.66	Dose-dependent effect	tde	25.79%	tde	9.10	Ratio IC50 (A2780 [1]): 3; Ratio IC50 (A2780 [6]): 3; Ratio IC50 (HepG2 [16]): 3; Ratio IC50 (C6 [21]): 3
CC(C)[C@@H]1NC(=O)[C@H](C)OC(=O)[C@@H](C(C)C)NC(=O)[C@@H](C(C)C)OC(=O)[C@H](C(C)(C)O)NC(=O)[C@H](C)OC(=O)[C@@H](C(C)C)NC(=O)[C@@H](C(C)C)OC(=O)[C@H](C(C)C)NC(=O)[C@H](C)OC(=O)[C@@H](C(C)C)NC(=O)[C@@H](C(C)C)OC1=O	tde	5.41	Dose-dependent effect	tde	15.6%	Dose-dependent effect	Dose-dependent effect	Active	8.54	16.9%	57.53%	5.60	Dose-dependent effect	tde	25.57%	tde	8.31	
CC(C)[C@@H]1NC(=O)[C@H](C)OC(=O)[C@@H](C(C)C)NC(=O)[C@@H](C(C)(C)O)OC(=O)[C@H](C(C)C)NC(=O)[C@H](C)OC(=O)[C@@H](C(C)C)NC(=O)[C@@H](C(C)C)OC(=O)[C@H](C(C)C)NC(=O)[C@H](C)OC(=O)[C@@H](C(C)C)NC(=O)[C@@H](C(C)C)OC1=O		< 5.00			8.9%				6.76	19.76%	55.63%	< 5.00			24.6%	tde	6.71	Activity (C6 [22]): Active
CC(C)[C@@H]1NC(=O)[C@H](C)OC(=O)[C@@H](C(C)C)NC(=O)[C@@H](C(C)C)OC(=O)[C@H](C(C)C)NC(=O)[C@H](C)OC(=O)[C@@H](C(C)(C)O)NC(=O)[C@@H](C(C)C)OC(=O)[C@H](C(C)C)NC(=O)[C@H](C)OC(=O)[C@@H](C(C)C)NC(=O)[C@@H](C(C)C)OC1=O	tde	5.41	Dose-dependent effect	tde	12.1%	Dose-dependent effect	Dose-dependent effect	Active	8.62			5.34	Dose-dependent effect	tde		tde	8.37	Activity (MCF7 [23]): 23.07%; Activity (MCF7 [24]): 21.49%; Activity (MCF7 [25]): 55.44%
